These results are taken from ChEMBL document CHEMBL1123554, “Acetylenic nucleosides. 4. 1-beta-D-arabinofuranosyl-5-ethynylcytosine. Improved synthesis and evaluation of biochemical and antiviral properties” (1987).

In assay [1] the test system is Human alphaherpesvirus 1. The assay is described as follows: Antiviral activity against HSV-1 kinase mutant resistant to B3(BVdU) was determined at a conc of 30 uM. The format is functional. A digest of the protocol:
(§1)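 HSV-infected HeLa BU cells seeded in 25-cm² flasks. The next day, virus was added at a multiplicity of 3–5 PFU/cell and allowed 1 h to adsorb. Virus was then removed and growth medium with or without drug was added. Cells were held at 37 °C for 24 h, then frozen at –70 °C until titration. Yield is expressed as PFU, % of untreated control.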

For assay [2], the system named is Human alphaherpesvirus 1. The assay is described as follows: Antiviral activity against HSV-1 kinase mutant resistant to Tr7(ACV) was determined at a conc of 30 uM. The format is functional. Summed up:
as §1

In assay [3] the test system is Human alphaherpesvirus 1. The assay is described as follows: Antiviral activity against HSV-1 kinase mutant resistant to SCS(parental) was determined at a conc of 30 uM. The format is functional. Summed up:
as §1

Assay [4] relates to Human alphaherpesvirus 1. As to the kind of experiment: Antiviral activity against DNA polymerase mutant resistant to PFA 5a(PFA) was determined at a conc of 50 uM. It counts as functional. Summed up: as §1
For assay [5], the system named is Human alphaherpesvirus 1. The assay is described as follows: Antiviral activity against HSV-1 kinase mutant resistant to B3(BVdU) was determined at a conc of 50 uM. It counts as functional. Summed up: as §1
Assay [6] has as its system Human alphaherpesvirus 1. The assay is described as follows: Antiviral activity against DNA polymerase mutant resistant to KOS(parental) was determined at a conc of 50 uM. The format is functional. A digest of the protocol:
as §1

Assay [7] deals with Human alphaherpesvirus 1. As to the kind of experiment: Antiviral activity against HSV-1 kinase mutant resistant to Tr7(ACV) was determined at a conc of 50 uM. It counts as functional. Summed up: as §1
Assay [8] concerns Human alphaherpesvirus 1. As to the kind of experiment: Antiviral activity against HSV-1 kinase mutant resistant to S1(ACV) was determined at a conc of 50 uM. It counts as functional. A digest of the protocol:
as §1

For assay [9], the system named is Human alphaherpesvirus 1. As to the kind of experiment: Antiviral activity against DNA polymerase mutant resistant to PFA 3b(PFA) was determined at a conc of 50 uM. The format is functional. A digest of the protocol: as §1
For assay [10], the system named is Human alphaherpesvirus 1. The assay is described as follows: Antiviral activity against DNA polymerase mutant resistant to PFA 1a (PFA) was determined at a conc of 50 uM. The format is functional. Summed up: as §1
Assay [11] deals with Human alphaherpesvirus 1. The assay is described as follows: Antiviral activity against HSV-1 kinase mutant resistant to SCS(parental) was determined at a conc of 50 uM. The format is functional. Summed up:
as §1

The target in assay [12] is Cytidine deaminase (Homo sapiens) (UniProt P32320). The assay is described as follows: relative velocity was determined against deaminase purified from human acute myeloblastic leukemia cells.
In assay [13] the test system is Thymidine kinase (Human herpesvirus 2). The assay is described as follows: Phosphorylating activity of viral HSV -2 (333) induced thymidine kinase relative to dThdK was determined. The settings on record: Human alphaherpesvirus 2.
For assay [14], the system named is Human alphaherpesvirus 1. As to the kind of experiment: Antiviral activity against HSV-1 kinase mutant resistant to Tr7(ACV) was determined at a conc of 100 uM. The format is functional. Summed up:
as §1

The test system of assay [15] is Human alphaherpesvirus 1. As to the kind of experiment: Antiviral activity against HSV-1 kinase mutant resistant to SCS(parental) was determined at a conc of 100 uM. It counts as functional. A digest of the protocol:
as §1

For assay [16], the system named is Human alphaherpesvirus 1. As to the kind of experiment: Antiviral activity against HSV-1 kinase mutant resistant to B3(BVdU) was determined at a conc of 100 uM. The format is functional. Summed up:
as §1

The target in assay [17] is Cytidine deaminase (Homo sapiens) (UniProt P32320). The assay is described as follows: Relative velocity was determined against deaminase purified from human acute myeloblastic leukemia cells.
Assay [18] has as its system Human alphaherpesvirus 1. As to the kind of experiment: Antiviral activity against HSV-1 kinase mutant resistant to S1(ACV) was determined at a conc of 100 uM. It counts as functional. Summed up:
as §1

Assay [19] concerns Human alphaherpesvirus 1. As to the kind of experiment: Antiviral activity against DNA polymerase mutant resistant to PFA 1a (PFA) was determined at a conc of 100 uM. It counts as functional. Summed up:
as §1

Assay [20] relates to Human alphaherpesvirus 2. As to the kind of experiment: Antiviral activity against HSV-2 (333)was determined at a conc of 50 uM. It counts as functional. Summed up:
as §1

Assay [21] has as its system Human alphaherpesvirus 1. As to the kind of experiment: Antiviral activity against DNA polymerase mutant resistant to PFA 3b(PFA) was determined at a conc of 100 uM. It counts as functional. A digest of the protocol: as §1
Assay [22] has as its system Human alphaherpesvirus 1. As to the kind of experiment: Antiviral activity against DNA polymerase mutant resistant to PFA 5a(PFA) was determined at a conc of 100 uM. It counts as functional. A digest of the protocol: as §1
For assay [23], the system named is Human alphaherpesvirus 1. The assay is described as follows: Antiviral activity against DNA polymerase mutant resistant to KOS(parental) was determined at a conc of 100 uM. The format is functional. Summed up:
as §1

Chain of Cytidine deaminase (Homo sapiens) (P32320 whole entry, looked up): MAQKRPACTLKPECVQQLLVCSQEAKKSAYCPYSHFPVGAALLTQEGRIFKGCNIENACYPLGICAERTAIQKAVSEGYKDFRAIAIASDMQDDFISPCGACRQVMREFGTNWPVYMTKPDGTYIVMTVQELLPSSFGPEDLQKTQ

Regarding `O=c1[nH]c(=O)n([C@H]2C[C@H](O)[C@@H](CO)O2)cc1/C=C/Br` [BRIVUDINE], the Control in assay [1] is recorded as 52%; in [2] it was 0.8%; in assay [3], 0.4%.
For the compound `Nc1nc2c(ncn2COCCO)c(=O)[nH]1` [ACYCLOVIR], the Control turned out to be 21% in assay [4]; 0.3% in assay [5]; 3% in assay [6]; 10% in assay [7]; 18% in assay [8]; 63% in assay [9]. Further, the Control in assay [10] stood at 37%; in assay [11], 0.2%.
In turn, `Nc1ccn([C@H]2C[C@H](O)[C@@H](CO)O2)c(=O)n1` returned a Relative velocity in assay [12] of 1.
As to `O=C(O)P(=O)(O)O` [FOSCARNET], the Control in assay [4] was 63%; in assay [6], 2.9%; in [9], 24%; in [10], 37%.
On to `C#Cc1cn(C2O[C@H](CO)[C@@H](O)[C@@H]2O)c(=O)nc1N` (stereo not given in full), for which the Control is on record as 0% in [4]; 0.04% in assay [5]; 0.06% in assay [6]; 0.12% in [14]; 0.12% in assay [15]; 4.7% in assay [7]. The Control came out at 0.06% in [16]; 59% in assay [18]; 0.04% in assay [19]; 70% in assay [8]; 0.36% in assay [9]; 0.28% in assay [20]. Also, the Control was 0.04% in assay [21]; 0.1% in assay [22]; 0.06% in assay [23]; 0.54% in assay [10]; 0.38% in assay [11]. Besides, the Relative velocity stood at 30% in assay [13] and 0.02 in assay [17].
